# Tests used:
# [1] = test system: HeLa; experiment: Anticancer activity against human HeLa cells assessed as cell viability measured after 72 hrs by MTT assay; format: functional, cell-based
# In short: (§1)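 MTS growth assay after 72 h compound exposure. RPMI8226 (1×10^4/well), THP-1 and Ramos (5×10^4/well) were cultured in RPMI 1640 with 10% FBS. MGC-803, HeLa and SW480 (5×10^3/well) were cultured in DMEM with 10% FBS. All at 37 °C, 5% CO2. MTS was added for 3 h at 37 °C and OD read at 490 nm. IC50 from 7 concentrations; triplicate wells, three independent experiments.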
# [2] = test system: SW480; experiment: Anticancer activity against human SW480 cells assessed as cell viability measured after 72 hrs by MTT assay; format: functional, cell-based; details: SW480, 72 h; in short: as §1
# [3] = test system: Ramos; experiment: Anticancer activity against human Ramos cells assessed as cell viability measured after 72 hrs by MTT assay; format: functional, cell-based; in short: as §1
# [4] = test system: RPMI-8226; experiment: Anticancer activity against human RPMI8226 cells assessed as cell viability measured after 72 hrs by MTT assay; format: functional, cell-based; details: RPMI-8226, 72 h; in short: as §1
# [5] = test system: THP-1; experiment: Anticancer activity against human THP-1 cells assessed as cell viability measured after 72 hrs by MTT assay; format: functional, cell-based; details: THP-1, 72 h; in short: as §1
# [6] = test system: MGC-803; experiment: Anticancer activity against human MGC-803 cells assessed as cell viability measured after 72 hrs by MTT assay; format: functional, cell-based; details: MGC-803, 72 h; in short: as §1
# [7] = test system: SARS-CoV-2; experiment: Antiviral activity against SARS coronavirus 2 infected in Vero E6 cells assessed as plague reduction measured after 1 hr; format: functional, organism-based; details: Severe acute respiratory syndrome coronavirus 2, Vero C1008, 1 h
# [8] = Cytotoxicity in African green monkey Vero E6 cells assessed as reduction in cell viability after 48 hrs by Celltiter Glo luminescent assay; format: cell-based; details: chlorocebus aethiops, vero e6, 48 h
# In short: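 CellTiter-Glo viability: Vero E6 cells at 2 × 10^4 cells/well were exposed to serially diluted compound for 48 h. Luminescence was read 10 min after substrate addition. CC50 was derived by curve fitting.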
Compound,IC50 [1] [nM],IC50 [2] [nM],IC50 [3] [nM],IC50 [4] [nM],IC50 [5] [nM],IC50 [6] [nM],EC50 [7] [nM],Activity [8]
COc1ccc(C[C@H](NC(=O)[C@H](C)NC(=O)c2ccc(-c3ccc(C(C)=O)cc3)o2)C(=O)N[C@@H](CC(C)C)C(=O)C(=O)Nc2ccccc2)cc1,3200,2000,428,475,475,1160,,
CC(=O)c1cccc(NC(=O)C(=O)[C@H](CC(C)C)NC(=O)[C@H](Cc2c[nH]c3ccccc23)NC(=O)[C@H](CC(C)C)NC(=O)OCc2ccccc2)c1,,94.2,38.4,91,78.1,88.8,,
CCc1cccc(NC(=O)C(=O)[C@H](CC(C)C)NC(=O)[C@H](CC(C)C)NC(=O)[C@H](CC(C)C)NC(=O)OCc2ccccc2)c1,212,82.9,45.7,40.4,71.1,78.5,,
COc1ccc(C[C@H](NC(=O)[C@H](C)NC(=O)c2ccc(-c3ccccc3)cc2)C(=O)N[C@@H](CC(C)C)C(=O)C(=O)Nc2ccccc2)cc1,8700,2440,464,455,568,2020,,
COc1ccc(C[C@H](NC(=O)[C@H](C)NC(=O)CN2CCOCC2)C(=O)N[C@@H](Cc2ccccc2)C(=O)C(=O)Nc2ccccc2)cc1,,,,,,,1280,Non-Toxic
COc1cc(NC(=O)C(=O)[C@H](CC(C)C)NC(=O)[C@H](CC(C)C)NC(=O)[C@H](CC(C)C)NC(=O)OCc2ccccc2)cc(OC)c1,120,72.5,26.9,37.6,70.7,68.5,,
CC(C)C[C@H](NC(=O)OCc1ccccc1)C(=O)N[C@@H](CC(C)C)C(=O)N[C@@H](CC(C)C)C(=O)C(=O)Nc1ccccc1,288,106,53.6,67.8,88.1,119,,

# — ChEMBL document CHEMBL4732244, “A new class of α-ketoamide derivatives with potent anticancer and anti-SARS-CoV-2 activities” (Eur J Med Chem, 2021)
